Assays:
HpMTAN [1] = molecular target: T1, HpMTAN (Helicobacter pylori, UniProt Q9ZMY2); format: biochemical
T1 sequence (Q9ZMY2 1-230): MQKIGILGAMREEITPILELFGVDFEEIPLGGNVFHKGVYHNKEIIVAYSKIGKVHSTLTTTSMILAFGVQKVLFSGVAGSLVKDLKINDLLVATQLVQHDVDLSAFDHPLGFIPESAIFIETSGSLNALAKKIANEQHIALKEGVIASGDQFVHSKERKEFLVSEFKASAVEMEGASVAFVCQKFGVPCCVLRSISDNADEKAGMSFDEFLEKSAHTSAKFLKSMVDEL

HpAFLDA = HpAFLDA (Helicobacter pylori, UniProt Q9ZMG8); experiment: HpAFLDA inhibition assay; format: biochemical, H. pylori strain J99
[2] = molecular target: human adenosine deaminase (HsADA); conditions: cited from earlier work
H. pylori J99 = experiment: Inhibition of H. pylori growth in liquid culture; format: cell-based, Helicobacter pylori
HpAFLDA (jhp0252) = molecular target: T2, HpAFLDA (jhp0252) (Helicobacter pylori, UniProt Q9ZMG8); experiment: Enzymatic assay for HpAFLDA deaminase activity; format: biochemical, H. pylori strain J99; conditions: for fold difference of kcat/Km between AFL and adenosine: HpAFLDA, AFL greater than adenosine
T2 sequence (Q9ZMG8 1-409): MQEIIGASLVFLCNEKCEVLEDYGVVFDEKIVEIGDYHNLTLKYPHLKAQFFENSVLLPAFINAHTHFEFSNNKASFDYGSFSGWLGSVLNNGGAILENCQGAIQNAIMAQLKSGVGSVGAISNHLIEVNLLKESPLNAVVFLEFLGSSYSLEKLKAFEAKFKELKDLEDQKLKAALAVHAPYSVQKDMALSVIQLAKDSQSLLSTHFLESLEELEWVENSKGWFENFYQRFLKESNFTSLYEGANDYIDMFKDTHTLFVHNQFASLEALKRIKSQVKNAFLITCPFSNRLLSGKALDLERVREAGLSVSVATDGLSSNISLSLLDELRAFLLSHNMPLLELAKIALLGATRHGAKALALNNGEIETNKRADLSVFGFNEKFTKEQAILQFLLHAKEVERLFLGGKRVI

HpMTAN [3] = molecular target: T1, HpMTAN; experiment: AFL and FL hydrolysis by HpMTAN; format: biochemical
H. pylori cells [4] = experiment: Metabolism of AFL and FL by live H. pylori cell mixtures; format: cell-based, Helicobacter pylori; conditions: ~10^8 cells in PBS pH 7.0
Summary of the method: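 Live cells were taken from overnight cultures and washed twice with PBS. Incubations were started by adding 25 μM AFL or FL to ~10^8 cells in PBS (pH 7.0). Metabolites were extracted with ice-cold acetonitrile/methanol/water (40:40:20) containing 0.1 M formic acid and a deuterated SAM internal standard. Extracts were dried, redissolved in water, and quantified by reversed-phase LC-MS/MS (ESI−, MRM).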

H. pylori = experiment: Metabolite supplementation of the growth medium, effect on H. pylori cell growth; format: cell-based, Helicobacter pylori
[5] = system: Sav2595, Acel0264, Dr0824, Nis0429; conditions: four enzymes, 30 °C; cited from earlier work
H. pylori cells [6] = format: cell-based, Helicobacter pylori
[7] = substrate: Nc1ncnc2c1ncn2[C@@H]1O[C@H](CCC(=O)c2cccc(C(=O)O)c2)[C@@H](O)[C@H]1O; experiment: AFL and FL hydrolysis by HpMTAN; format: biochemical, Helicobacter pylori; conditions: other: hydrolysis by HpMTAN, 50 mM HEPES pH 7.0
[8] = substrate: C[C@H]1O[C@@H](n2cnc3c(N)ncnc32)[C@H](O)[C@@H]1O; experiment: Enzymatic assay for HpAFLDA deaminase activity; format: biochemical, H. pylori strain J99; conditions: other: deamination by HpAFLDA, 50 mM HEPES pH 7.0, 25 °C
[9] = substrate: Nc1ncnc2c1ncn2[C@@H]1O[C@H](CCC(=O)c2cccc(C(=O)O)c2)[C@@H](O)[C@H]1O; experiment: Enzymatic assay for HpAFLDA deaminase activity; format: biochemical, H. pylori strain J99; conditions: other: deamination by HpAFLDA, 50 mM HEPES pH 7.0, 25 °C
[10] = substrate: Nc1ncnc2c1ncn2[C@@H]1O[C@H](CO)[C@@H](O)[C@H]1O; experiment: Enzymatic assay for HpAFLDA deaminase activity; format: biochemical, H. pylori strain J99; conditions: other: deamination by HpAFLDA, 50 mM HEPES pH 7.0, 25 °C
[11] = deamination by HpAFLDA, 50 mM HEPES pH 7.0, 25 °C

Molecule: 5′-methylthioadenosine [MTA]
- catalytic efficiency of MTA hydrolysis relative to AFL hydrolysis (HpMTAN [1]): > 100 fold

Molecule: OC[C@H]1O[C@@H](n2cnc3c2N=CNC[C@H]3O)[C@H](O)[C@@H]1O [(8R)-CF, Coformycin, reference compound]
- Ki (HpAFLDA): > 10 µM
- Ki values [2]: submicromolar

Molecule: CSC[C@H]1O[C@@H](n2cnc3c2N=CNC[C@H]3O)C[C@@H]1O [(8R)-MT-2′d-CF, 5′-methylthio-2′-deoxycoformycin]
- inhibition of HpAFLDA activity (HpAFLDA; even at 10 μM): did not inhibit

Molecule: CSC[C@H]1O[C@@H](n2cnc3c2N=CNC[C@H]3O)[C@H](O)[C@@H]1O [(8R)-MTCF, 5′-methylthiocoformycin]
- type of inhibition of HpAFLDA (HpAFLDA; second phase of inhibition after reaction for 30 min): slow-onset inhibitor
- IC50 (H. pylori J99; read-out: IC50, H. pylori growth, liquid medium, 72 h, microaerophilic, 37 °C): 14 ± 1 µM

Molecule: O[C@@H]1CNC=Nc2c1ncn2[C@H]1C[C@H](O)[C@@H](CSc2ccccc2)O1 [(8R)-PhT-2′d-CF, 5′-phenylthio-2′-deoxycoformycin]
- inhibition of HpAFLDA (in words) (HpAFLDA): showed some inhibition

Molecule: CCCSC[C@H]1O[C@@H](n2cnc3c2N=CNC[C@H]3O)C[C@@H]1O [(8R)-PrT-2′d-CF, 5′-propylthio-2′-deoxycoformycin]
- inhibition of HpAFLDA (in words) (HpAFLDA): showed some inhibition

Molecule: Nc1ncnc2c1ncn2[C@@H]1O[C@H](CCC(=O)c2cccc(C(=O)O)c2)[C@@H](O)[C@H]1O [AFL, 6-Amino-6-deoxyfutalosine]
- fold difference of kcat/Km between AFL and adenosine (HpAFLDA (jhp0252)): 26 fold
- kcat (HpAFLDA (jhp0252); [11]): 0.62 s⁻¹
- hydrolysis by HpMTAN (in words) (HpMTAN [3]): capable of catalyzing only AFL hydrolysis
- conversion of the added metabolite by live H. pylori cells (H. pylori cells [4]; 25 μM AFL): readily converted AFL to FL and adenine
- effect of supplementation on cell growth (H. pylori; 200 μM AFL in the growth medium, BTDIA used to stress MK biosynthesis): did not cause a significant impact on cell growth
- catalytic efficiencies for AFL deamination [5]: 4.8 × 10^6 to 7.9 × 10^5 M^−1 s^−1

Molecule: CCCCSC[C@H]1CN(Cc2c[nH]c3c(N)ncnc23)C[C@@H]1O [BTDIA, BuT-DADMe-ImmA]
- menaquinone-6 concentrations in lipid extracts (H. pylori cells [6]; BTDIA at 14 nM, p < 0.005): decreased significantly
- cellular DHFL concentrations (H. pylori cells [6]; BTDIA at its half-maximal inhibitory concentration (14 nM)): Significant decreases

Molecule: O=C(O)c1cccc(C(=O)CC[C@H]2O[C@@H](n3cnc4c(=O)[nH]cnc43)[C@H](O)[C@@H]2O)c1 [FL, futalosine]
- reversal of MTCF growth inhibition by supplementation (H. pylori J99; 50 μM FL with 6-100 μM MTCF, 96 h): partially reversed the growth inhibition
- hydrolysis by HpMTAN (in words) (HpMTAN [3]): not FL hydrolysis
- kcat (HpMTAN [3]; hydrolysis by HpMTAN, 50 mM HEPES pH 7.0): <1e-05 s⁻¹
- change of the FL concentration in live H. pylori cells (H. pylori cells [4]; 25 μM FL): no significant changes
- hypoxanthine formation in live H. pylori cells (H. pylori cells [4]; 25 μM FL): no hypoxanthine was formed
- effect of supplementation on cell growth (H. pylori; FL 1 to 200 μM): did not affect cell growth

Molecule: Nc1ncnc2c1ncn2[C@@H]1O[C@H](CSCC[C@H](N)C(=O)O)[C@@H](O)[C@H]1O [SAH, S-adenosylhomocysteine]
- Km (HpAFLDA (jhp0252); [11]): 220 ± 50 µM
- kcat (HpAFLDA (jhp0252); [11]): 0.12 ± 0.02 s⁻¹

Molecule: Nc1ncnc2c1ncn2[C@@H]1O[C@H](CO)[C@@H](O)[C@H]1O [adenosine]
- fold difference of kcat/Km between AFL and adenosine (HpAFLDA (jhp0252)): 26 fold

B1: HpMTAN (Helicobacter pylori J99) (protein)
chain: T1 sequence (Q9ZMY2 1-230)
- Km [7]: 1.6 ± 0.3 µM
- kcat [7]: 0.022 ± 0.02 s⁻¹
- kcat/Km [7]: 14000 M⁻¹ s⁻¹

B2: HpAFLDA (jhp0252) (Helicobacter pylori J99) (protein)
chain: T2 sequence (Q9ZMG8 1-409)
- kcat [8]: 1.6 ± 0.3 s⁻¹
- kcat/Km [8]: 12000 M⁻¹ s⁻¹
- Km [9]: 9 ± 1 µM
- kcat [9]: 0.62 ± 0.03 s⁻¹
- kcat/Km [9]: 68000 M⁻¹ s⁻¹
- Km [10]: 170 ± 40 µM
- kcat [10]: 0.44 ± 0.06 s⁻¹
- kcat/Km [10]: 2600 M⁻¹ s⁻¹

Reference: article PMC9260860 (Biochemistry, 2021)
